Laboratory results reported in ChEMBL document CHEMBL2331322, “Synthesis and antimicrobial activity of some new benzo and naphthonitrile derivatives” (2013).
Values after ≈ are worked out from the molar mass of the structure shown.

What was measured:
Type in all cases: functional
Fusarium oxysporum [1] = assay: Antimicrobial activity against Fusarium oxysporum at 1 mg/mL after 48 hrs by agar disc diffusion method; details: read-out: DIZ
Summary of the method: (§1)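 Sterile 5 mm filter paper disks were impregnated with test solution in DMF (1 mg/mL) and placed on agar plates seeded with the test organism, in triplicate. Bacteria were incubated at 37 °C for 24 h and fungi for […] (so in the source). The read-out was the average inhibition zone diameter around the disks, in mm.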

Bacillus thuringiensis [2] = assay: Antimicrobial activity against Bacillus thuringiensis at 1 mg/mL after 24 hrs by agar disc diffusion method; details: read-out: DIZ; summary of the method: as §1
Pseudomonas aeruginosa [3] = assay: Antimicrobial activity against Pseudomonas aeruginosa after 24 hrs by microdilution susceptibility test
Summary of the method: (§2)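 MIC was determined by broth microdilution, using Müller–Hinton broth for bacteria and Sabouraud liquid medium for fungi. Stocks were made in DMF and serially diluted twofold. Wells were inoculated at 10⁶ CFU/mL and plates incubated at 36 °C for 24–48 h, with controls included. Only compounds giving agar-diffusion zones >14 mm were tested.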

Bacillus subtilis [4] = assay: Antimicrobial activity against Bacillus subtilis after 24 hrs by microdilution susceptibility test; summary of the method: as §2
Pseudomonas aeruginosa [5] = assay: Antimicrobial activity against Pseudomonas aeruginosa at 1 mg/mL after 24 hrs by agar disc diffusion method; details: read-out: DIZ; summary of the method: as §1
Bacillus subtilis [6] = assay: Antimicrobial activity against Bacillus subtilis at 1 mg/mL after 24 hrs by agar disc diffusion method; details: read-out: DIZ; summary of the method: as §1
Botrytis fabae [7] = assay: Antimicrobial activity against Botrytis fabae at 1 mg/mL […] by agar disc diffusion method; details: read-out: DIZ
Escherichia coli [8] = assay: Antimicrobial activity against Escherichia coli after 24 hrs by microdilution susceptibility test; summary of the method: as §2
Botrytis fabae [9] = assay: Antimicrobial activity against Botrytis fabae after 48 hrs by microdilution susceptibility test; summary of the method: as §2
Escherichia coli [10] = assay: Antimicrobial activity against Escherichia coli at 1 mg/mL after 24 hrs by agar disc diffusion method; details: read-out: DIZ; summary of the method: as §1
Fusarium oxysporum [11] = assay: Antimicrobial activity against Fusarium oxysporum after 48 hrs by microdilution susceptibility test; summary of the method: as §2
Bacillus thuringiensis [12] = assay: Antimicrobial activity against Bacillus thuringiensis after 24 hrs by microdilution susceptibility test; summary of the method: as §2

Row | SMILES | zone of inhibition at 1000 µg/mL (Fusarium oxysporum [1]) | zone of inhibition at 1000 µg/mL (Bacillus thuringiensis [2]) | MIC (Pseudomonas aeruginosa [3]) | MBC (Bacillus subtilis [4]) | MIC (Bacillus subtilis [4]) | zone of inhibition at 1000 µg/mL (Pseudomonas aeruginosa [5]) | zone of inhibition at 1000 µg/mL (Bacillus subtilis [6]) | zone of inhibition at 1000 µg/mL (Botrytis fabae [7]) | MBC (Escherichia coli [8]) | MIC (Escherichia coli [8]) | MIC (Botrytis fabae [9]) | zone of inhibition at 1000 µg/mL (Escherichia coli [10]) | MIC (Fusarium oxysporum [11]) | MIC (Bacillus thuringiensis [12])
1 | N#Cc1ccccc1C(C#N)/N=N/c1ccccc1 (stereo not given) | 38 mm | 30 mm | 12.5 µg/mL (≈ 50.8 µM) | 100 µg/mL (≈ 406 µM) | 12.5 µg/mL (≈ 50.8 µM) | 30 mm | 37 mm | 40 mm | 200 µg/mL (≈ 812 µM) | 25 µg/mL (≈ 102 µM) | 12.5 µg/mL (≈ 50.8 µM) | 33 mm | 12.5 µg/mL (≈ 50.8 µM) | 25 µg/mL (≈ 102 µM)
2 | COc1ccc(/C=C(\C#N)c2ccccc2C#N)cc1 | 20 mm | 18 mm | 100 µg/mL (≈ 384 µM) | 100 µg/mL (≈ 384 µM) | 100 µg/mL (≈ 384 µM) | 26 mm | 26 mm | 25 mm | 200 µg/mL (≈ 768 µM) | 100 µg/mL (≈ 384 µM) | 100 µg/mL (≈ 384 µM) | 19 mm | 50 µg/mL (≈ 192 µM) | 100 µg/mL (≈ 384 µM)
3 | N#CCc1ccccc1C#N | 14 mm | 15 mm | 100 µg/mL (≈ 703 µM) | 200 µg/mL (≈ 1410 µM) | 100 µg/mL (≈ 703 µM) | 15 mm | 15 mm | 15 mm | 200 µg/mL (≈ 1410 µM) | 100 µg/mL (≈ 703 µM) | 100 µg/mL (≈ 703 µM) | 16 mm | 50 µg/mL (≈ 352 µM) | 50 µg/mL (≈ 352 µM)
4 | COc1ccc(/N=N/C(C#N)c2ccccc2C#N)cc1 (stereo not given) | 37 mm | 36 mm | 25 µg/mL (≈ 90.5 µM) | 100 µg/mL (≈ 362 µM) | 6.25 µg/mL (≈ 22.6 µM) | 30 mm | 39 mm | 38 mm | 50 µg/mL (≈ 181 µM) | 12.5 µg/mL (≈ 45.2 µM) | 12.5 µg/mL (≈ 45.2 µM) | 35 mm | 12.5 µg/mL (≈ 45.2 µM) | 12.5 µg/mL (≈ 45.2 µM)
5 | C[C@@H]1C[C@@H]([C@H](O)CC2CC(=O)NC(=O)C2)C(=O)[C@@H](C)C1 [CYCLOHEXIMIDE] | 43 mm |  |  |  |  |  |  | 42 mm |  |  | 3.12 µg/mL (≈ 11.1 µM) |  | 3.12 µg/mL (≈ 11.1 µM) | 
6 | N=c1[nH]c2nn(-c3ccc([N+](=O)[O-])cc3)nc2c2ccccc12 | 15 mm | 38 mm | 50 µg/mL (≈ 163 µM) | 200 µg/mL (≈ 653 µM) | 50 µg/mL (≈ 163 µM) | 15 mm | 38 mm | 16 mm | 200 µg/mL (≈ 653 µM) | 25 µg/mL (≈ 81.6 µM) | 25 µg/mL (≈ 81.6 µM) | 26 mm | 25 µg/mL (≈ 81.6 µM) | 50 µg/mL (≈ 163 µM)
7 | O=C(N[C@H](CO)[C@H](O)c1ccc([N+](=O)[O-])cc1)C(Cl)Cl [CHLORAMPHENICOL] |  | 44 mm | 6.25 µg/mL (≈ 19.3 µM) |  | 3.12 µg/mL (≈ 9.67 µM) | 38 mm | 44 mm |  |  | 6.25 µg/mL (≈ 19.3 µM) |  | 37 mm |  | 3.12 µg/mL (≈ 9.67 µM)
8 | Cc1ccc(/N=N/C(C(N)=O)c2ccccc2C#N)cc1 (stereo not given) | 38 mm | 36 mm | 12.5 µg/mL (≈ 44.9 µM) | 100 µg/mL (≈ 359 µM) | 25 µg/mL (≈ 89.8 µM) | 16 mm | 31 mm | 20 mm | 200 µg/mL (≈ 719 µM) | 50 µg/mL (≈ 180 µM) | 25 µg/mL (≈ 89.8 µM) | 15 mm | 25 µg/mL (≈ 89.8 µM) | 50 µg/mL (≈ 180 µM)
9 | CC1(C)S[C@@H]2[C@H](NC(=O)[C@H](N)c3ccccc3)C(=O)N2[C@H]1C(=O)O [AMPICILLIN] |  |  |  | 50 µg/mL (≈ 143 µM) | 3.12 µg/mL (≈ 8.94 µM) |  | 40 mm |  | 25 µg/mL (≈ 71.5 µM) | 6.25 µg/mL (≈ 17.9 µM) |  | 38 mm |  | 
10 | CC(=O)OCC1=C(C(=O)O)N2C(=O)[C@@H](NC(=O)Cc3cccs3)[C@H]2SC1 [CEPHALOTHIN] |  | 37 mm | 6.25 µg/mL (≈ 15.8 µM) |  | 6.25 µg/mL (≈ 15.8 µM) | 37 mm | 36 mm |  |  | 6.25 µg/mL (≈ 15.8 µM) |  | 38 mm |  | 6.25 µg/mL (≈ 15.8 µM)
